Results from ChEMBL document CHEMBL2401613, “Benzofused hydroxamic acids: useful fragments for the preparation of histone deacetylase inhibitors. Part 1: hit identification” (Bioorg Med Chem Lett, 2013).
Values after ≈ are worked out from the molar mass of the structure shown.

Key:
[1] = molecular target: T1, Histone deacetylase (Homo sapiens) (UniProt Q13547+O15379+Q9UBN7+Q92769+Q9UQL6+Q8WUI4+Q9BY41+Q96DB2+P56524+Q9UKV0+Q969S8); assay: Inhibition of HDAC (unknown origin) at 1 uM; format: protein assay
Method in brief: (§1)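 HeLa nuclear extract HDAC incubated with an acetylated-lysine substrate and inhibitor. Deacetylated substrate mixed with developer gives a fluorophore, read at ex/em 335/460 nm. Two-point screen at 0.1 and 1.0 µM, expressed as % inhibition. Triplicate determinations, averaged.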

[2] = molecular target: T1, Histone deacetylase (Homo sapiens); assay: Inhibition of HDAC (unknown origin) at 0.1 uM; format: protein assay; method in brief: as §1
HCT-116 [3] = assay: Cytotoxicity against human HCT116 cells after 5 days by Alamar Blue assay; format: functional, cell-based; settings: HCT-116, 120 h
Method in brief: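 Colon cancer HCT-116 cells were seeded in complete medium, and inhibitors were added after 24 h at 0.1–100 µM in quadruplicate. After 5 days, Alamar Blue was added and plates were incubated a further 4 h. Fluorescence was read at ex 530/em 590 nm. IC50 is the concentration giving 50% inhibition of proliferation.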

[4] = Aqueous solubility of the compound at pH 7.4; format: physicochemical
HCT-116 [5] = assay: Antitumor activity against human HCT116 cells xenografted in CD1 mouse assessed as reduction in tumor volume at 50 mg/kg, po; format: functional; set-up: scale not given: the % may be the effect or the level left
Method in brief: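 Female CD1 nude (nu/nu) athymic mice were dosed orally at 50 and 100 mg/kg for 21 days, n = 4 per group. Vehicle control was 0.5% CMC at 10 mL/kg. Read-out was tumor volume inhibition (TVI).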

Histone deacetylase = assay: Inhibition of HDAC in human HeLa cells assessed as deacetylation of substrate by fluorescence plate reader analysis; format: cell-based
Method in brief: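 Enzyme source: HeLa cell nuclear extract (partially purified HDAC). Extract incubated with an acetylated-lysine substrate in the presence of inhibitor; a developer then releases a fluorophore from the deacetylated substrate, read at ex/em 335/460 nm. IC50 is the concentration giving 50% inhibition of enzymatic activity, from triplicate runs averaged. SAHA and LAQ-xx were positive controls.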

Row | inhibition [1] [%] | inhibition [2] [%] | solubility [4] [µg/mL] | IC50 (Histone deacetylase) [µM] | Compound | IC50 (HCT-116 [3]) [nM] | Activity (HCT-116 [5]) [%]
1 | 78 | 24 |  |  | O=C(Cc1ncc[nH]1)Nc1ccc2cc(C(=O)NO)sc2c1 |  | 
2 | 85 | 71 | 4 (≈ 12.3 µM) |  | O=C(Cc1ccccc1)Nc1ccc2cc(C(=O)NO)sc2c1 | 100 | 26
3 | 68 | 23 |  |  | O=C(NO)c1cc2ccc(COc3cccc(F)c3)cc2s1 |  | 
4 | 76 | 42 | 4 (≈ 11.8 µM) |  | O=C(CCc1ccccc1)Nc1ccc2cc(C(=O)NO)sc2c1 | 2600 | 
5 |  |  |  | 1.76 | Cc1ccc2cc(C(=O)NO)sc2c1 |  | 
6 | 87 | 73 |  |  | O=C(Cc1ccsc1)Nc1ccc2cc(C(=O)NO)sc2c1 | 110 | 
7 | 58 | 22 |  |  | O=C(NO)c1cc2ccc(COc3ccccc3F)cc2s1 |  | 
8 | 79 | 50 | 1310 (≈ 4080 µM) |  | CN(C)CCCC(=O)Nc1ccc2cc(C(=O)NO)sc2c1 | 2400 | 
9 | 76 | 53 |  |  | O=C(NO)c1cc2ccc(CN(CCO)c3ccccc3)cc2s1 | 1700 | 
10 | 78 | 44 |  |  | N[C@H](CCc1ccccc1)C(=O)Nc1ccc2cc(C(=O)NO)sc2c1 | 320 | 
11 | 79 | 58 | 4 (≈ 13.4 µM) |  | O=C(NO)c1cc2ccc(NCc3ccccc3)cc2s1 | 1300 | 
12 | 24 | < 20 |  |  | O=C(NO)c1cc2ccc(CSc3ccc(F)cc3)cc2s1 |  | 
13 | 31 | < 20 |  |  | O=C(NO)c1cc2ccc(COc3ccc(F)cc3)cc2s1 |  | 
14 | 84 | 75 |  |  | COc1ccc(CC(=O)Nc2ccc3cc(C(=O)NO)sc3c2)cc1 | 490 | 
15 | < 20 | < 20 |  |  | N#Cc1cc2ccc(NC(=O)[C@H](N)c3ccccc3)cc2s1 |  | 
16 | 83 | 62 | 4 (≈ 12.2 µM) |  | O=C(Cc1cccnc1)Nc1ccc2cc(C(=O)NO)sc2c1 | 3000 | 
17 |  |  |  | 1.08 | O=C(NO)c1cc2ccsc2s1 |  | 
18 | 88 | 60 |  |  | O=C(Cc1ccccc1)NCc1ccc2cc(C(=O)NO)sc2c1 | 1200 | 
19 | 84 | 66 | 4 (≈ 12.2 µM) |  | O=C(Cc1ccncc1)Nc1ccc2cc(C(=O)NO)sc2c1 | 1800 | 
20 | 74 | 39 | 4 (≈ 12.2 µM) |  | O=C(Cc1ccccn1)Nc1ccc2sc(C(=O)NO)cc2c1 |  | 
21 | 81 | 54 |  |  | COc1ccccc1CC(=O)Nc1ccc2cc(C(=O)NO)sc2c1 | 550 | 
22 | 78 | 49 | 4 (≈ 12.2 µM) |  | O=C(Cc1ccncc1)Nc1ccc2sc(C(=O)NO)cc2c1 | 8600 | 
23 | 63 | 21 | 4 (≈ 11.3 µM) |  | CN(C(=O)CCc1ccccc1)c1ccc2cc(C(=O)NO)sc2c1 |  | 
24 | 80 | 52 |  |  | O=C(NO)c1cc2ccc(CN(CCO)Cc3ccccc3)cc2s1 | 830 | 
25 | 67 | 27 | 4 (≈ 11.3 µM) |  | CN(C(=O)CCc1ccccc1)c1ccc2sc(C(=O)NO)cc2c1 |  | 
26 | 81 | 54 |  |  | N[C@@H](Cc1ccccc1)C(=O)Nc1ccc2cc(C(=O)NO)sc2c1 | 5000 | 
27 | 61 | 28 | 4 (≈ 12.8 µM) |  | O=C(NO)c1cc2cc(NCCc3ccccc3)ccc2s1 |  | 
28 | 83 | 65 |  |  | COc1cccc(CC(=O)Nc2ccc3cc(C(=O)NO)sc3c2)c1 | 600 | 

Row | inhibition [1] [%] | inhibition [2] [%] | solubility [4] [µg/mL] | IC50 (Histone deacetylase) [µM] | Compound | IC50 (HCT-116 [3]) [nM] | Activity (HCT-116 [5]) [%]
29 |  |  |  | 0.458 | Cc1ccc2cc(C(=O)NO)sc2c1F |  | 
30 | 78 | 59 | 4 (≈ 12.2 µM) |  | O=C(Cc1ccccn1)Nc1ccc2cc(C(=O)NO)sc2c1 | 480 | 
31 |  |  |  | 11.63 | O=C(NO)c1cc2c(Cl)cccc2s1 |  | 
32 |  |  |  | 3.79 | COc1cccc2sc(C(=O)NO)cc12 |  | 
33 | 83 | 53 |  |  | O=C(NO)c1cc2ccc(CN3CCc4ccccc4C3)cc2s1 | 1300 | 
34 |  |  |  | 0.989 | Cc1cc2sc(C(=O)NO)cc2cc1O |  | 
35 | 78 | 55 |  |  | O=C(Cc1ccc2c(c1)OCO2)Nc1ccc2cc(C(=O)NO)sc2c1 |  | 
36 |  |  |  | 1.35 | COc1cc2cc(C(=O)NO)sc2cc1C |  | 
37 | 82 | 57 |  |  | CN(C)c1ccc(CC(=O)Nc2ccc3cc(C(=O)NO)sc3c2)cc1 | 500 | 
38 | 85 | 70 |  |  | N[C@@H](C(=O)Nc1ccc2cc(C(=O)NO)sc2c1)c1ccccc1 | 500 | 
39 | 92 | 89 |  |  | O=C(NCc1ccc2cc(C(=O)NO)sc2c1)c1ccco1 | 70 | 
40 |  | 49 | 4 (≈ 12.2 µM) |  | O=C(Cc1cccnc1)Nc1ccc2sc(C(=O)NO)cc2c1 | 17000 | 
41 |  |  |  | 0.557 | O=C(NO)c1cc2sccc2s1 |  | 
42 | 91 | 77 |  |  | O=C(NO)c1cc2ccc(CN(CCO)C(=O)Nc3ccccc3)cc2s1 | 1400 | 
43 | 84 | 72 |  |  | O=C(NCc1ccc2cc(C(=O)NO)sc2c1)c1cccnc1 | 730 | 
44 | 73 | 32 | 4 (≈ 12.8 µM) |  | O=C(NO)c1cc2ccc(NCCc3ccccc3)cc2s1 |  | 
45 |  |  |  | 2.17 | O=C(NO)c1cc2ccccc2s1 |  | 
46 | 82 | 48 | 4 (≈ 12.3 µM) |  | O=C(Cc1ccccc1)Nc1ccc2sc(C(=O)NO)cc2c1 | 1300 | 
47 | 68 | 28 | 4 (≈ 13.4 µM) |  | O=C(NO)c1cc2cc(NCc3ccccc3)ccc2s1 |  | 
48 |  |  |  | 2.91 | O=C(NO)c1cc2cccc(Cl)c2s1 |  | 
49 | 77 | 41 |  |  | N[C@H](Cc1ccccc1)C(=O)Nc1ccc2cc(C(=O)NO)sc2c1 | 340 | 
50 |  |  |  | 76.13 | O=C(NO)c1csc2ccccc12 |  | 
51 | 87 | 93 |  |  | O=C(NCc1ccc2cc(C(=O)NO)sc2c1)c1ccccc1 | 250 | 
52 |  |  |  | 9.19 | O=C(NO)c1cc2cccc(C(F)(F)F)c2s1 |  | 
53 | 85 | 71 |  |  | N[C@@H](CCc1ccccc1)C(=O)Nc1ccc2cc(C(=O)NO)sc2c1 | 3400 | 
54 | 85 | 69 |  |  | N[C@H](C(=O)Nc1ccc2cc(C(=O)NO)sc2c1)c1ccccc1 | 770 | 
55 | 69 | 28 | 4 (≈ 11.8 µM) |  | O=C(CCc1ccccc1)Nc1ccc2sc(C(=O)NO)cc2c1 |  | 
